Screens from PubChem BioAssay.
FLuc inhib CS: firefly luciferase enzyme inhibitors, primary screen, artefact control for luciferase-based inhibitor screens, biochemical, luminescence, ATPLite; Luciferin 4-monooxygenase (Photinus pyralis), P08659; 10 min; inhibition, % at 10 µM; 200,000 tested, 1.5% active;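 active means inhibition above about 50% when tested at 10 µM, limit read from the data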
Target sequence (P08659 whole entry, looked up): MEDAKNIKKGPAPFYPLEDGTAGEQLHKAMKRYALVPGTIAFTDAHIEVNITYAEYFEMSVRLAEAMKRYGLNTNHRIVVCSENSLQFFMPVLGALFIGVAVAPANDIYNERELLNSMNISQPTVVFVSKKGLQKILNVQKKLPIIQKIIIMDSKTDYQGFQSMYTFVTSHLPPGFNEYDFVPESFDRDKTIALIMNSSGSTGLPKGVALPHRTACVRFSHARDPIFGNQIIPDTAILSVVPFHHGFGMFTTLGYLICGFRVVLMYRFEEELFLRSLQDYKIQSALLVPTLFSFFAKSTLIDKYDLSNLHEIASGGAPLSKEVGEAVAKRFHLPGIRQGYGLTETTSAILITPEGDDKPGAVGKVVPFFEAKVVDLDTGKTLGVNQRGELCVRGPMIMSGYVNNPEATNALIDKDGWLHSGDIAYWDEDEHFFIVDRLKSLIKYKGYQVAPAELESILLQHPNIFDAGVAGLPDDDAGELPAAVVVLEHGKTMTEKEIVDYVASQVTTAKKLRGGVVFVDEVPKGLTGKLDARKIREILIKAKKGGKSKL
TRAIL sens C8: viability loss with TRAIL in NB7+C8 cells, primary screen, TRAIL sensitizer project, cell-based, ATPlite luminescence; AID 624354, 2012; 360,000 tested, 1% active; inhibition (viability loss, TRAIL sensitization), % at 10 µM;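 active means compounds causing at least 50% loss of cell viability in the single-dose screen, relative to plate controls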
PKD1 inh: inhibitors of human PKD1 kinase, biochemical, fluorescence polarization; 200,000 tested, 0.056% active; Serine/threonine-protein kinase D1 (Homo sapiens), Q15139; PKD1 kinase fluorescence polarization assay; inhibition, % (no concentration beside the values); in the data active means inhibition above about 50%
PPC-1+TRAIL kill: compounds killing PPC-1 cancer cells with TRAIL present, primary screen, TRAIL potentiator project, ATPLite luminescence, uHTS. 220,000 tested, 0.41% active. AID 1443, 2008. cell killing (% activity), % at 4 µM or 5 µM. PPC-1 cells + TRAIL, ATPLite viability luminescence;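 active means cell killing above 50% in the first pass at 4 µM, then a duplicate retest at 5 µM averaging 50% or more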;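 further: plate controls were cells with TRAIL plus DMSO for no effect and medium-only wells lacking cells for full effect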
Wee1 degr inh: Wee1 degradation inhibitors, primary screen, cell-based, HeLa, Wee1K328M-luciferase, luminescence; HeLa Luc-Wee1K328M stability; 100% = proteasome inhibitor MG132 effect; reporter increase, % at 5 µM; Wee1-like protein kinase (Homo sapiens), P30291; 220,000 tested, 1.2% active;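 active means activation above the mean of all tested compounds plus 3 SD, set per screening run, cut at about 8.8% in these data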;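 further: cells exposed to compound for 20 h before luminescence read; 0% = DMSO alone and 100% = MG132 at 30 µM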
FLuc act counter: FLuc activators, initial screening, artefact control for FLuc-dependent activation tests, biochemical, ATPlite luminescence | Luciferin 4-monooxygenase (Photinus pyralis), P08659 | ATPlite luciferase biochemical, 10 min; 0 = ATP-free wells, 1 = DMSO control | activation factor at 10 µM | 200,000 tested, under 10 active;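 active means luciferase activation factor, scaled between plate controls, of at least 2 with compound at 10 µM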
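System: cell-free luciferase reagent; medium: PBS as buffer for the ATP substrate; doses: test compounds dosed from 2 mM stocks in 100% DMSO; incubation: 10 min, room temperature; measured by: luminescence from luciferase reaction; read-out: luciferase activation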
PPC-1 tox: cytotoxicity in PPC-1 cells, confirmation, cytotoxicity control for TRAIL apoptosis potentiator project, cell-based, ATP content luminescence; cytotoxicity, % at 5 µM; 1,200 tested, 50% active; AID 1447, 2008; shares compounds with PPC-1+TRAIL kill; PPC-1 viability, ATPlite luminescence, overnight;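 active means reconfirmed compounds whose average cytotoxicity reaches 50% or more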;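 further: 0% = DMSO-treated cells and 100% = wells holding medium but no cells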
An asterisk follows results filed as active; · = no result shown. In the library only some 2.2% were active in any assay of this set; here they are far more common.

SMILES | FLuc inhib CS | TRAIL sens C8 | PKD1 inh | PPC-1+TRAIL kill | Wee1 degr inh | FLuc act counter | PPC-1 tox
Oc1ccc(-[n+]2c(-c3ccccc3)cc(-c3ccccc3)cc2-c2ccccc2)cc1 | · | 65* | · | · | · | · | ·
C[C@@H]1O[C@@H](O[C@@H]2C=C3CCC4C(CC[C@]5(C)[C@@H](c6ccc(=O)oc6)CC[C@]45O)[C@@]3(C)CC2)[C@H](O)[C@H](O)[C@H]1O (stereo not given in full) | · | 75* | · | · | · | · | ·
O=C(CN1CC=C(c2ccccc2)CC1)Nc1cc(Cl)ccc1Cl | -1 | -13 | -11 | 8 | 1 | 1 | ·
CCN1CCN(C(=O)COc2ccc(S(=O)(=O)N3CCOCC3)cc2C)CC1 | · | -7 | · | · | · | · | ·
C[C@]12CCC3C(CC[C@H]4C[C@@H](O)[C@H](O)C[C@]34C)C1CC[C@@H]2O (stereo not given in full) | · | 16 | · | · | · | · | ·
COc1ccc(CC2NCC(O)C2OC(C)=O)cc1 (stereo not given) | · | 85* | · | · | · | · | ·
COc1ccc(CC(=O)N2CCN(C)CC2)cc1 | -3 | 2 | 1 | 18 | 2 | 1 | ·
Cc1ccc(NC(=O)CN2C(=O)CN=C(c3ccccc3)c3cc(Cl)ccc32)cc1 | 4 | 57* | -7 | 10 | 4 | 1 | ·
S=C(NCCc1ccccc1)N1Cc2ccc(Br)cc2-n2nncc2C1 | · | 9 | · | · | · | · | ·
COc1ccccc1N1CCN(Cc2ccccc2F)CC1 | 1 | -10 | -1 | 18 | 2 | 1 | 8
C=C(C)CSc1nnc([C@@H](N)Cc2c[nH]c3ccccc23)o1 | -5 | -10 | 0 | -3 | 0 | 1 | ·
Cc1ccc(S(=O)(=O)N(c2cc(Cl)c(O)c(Cl)c2)P(=O)(OC(C)C)OC(C)C)cc1 | -4 | 0 | -5 | 19 | 0 | 1 | ·
CCN1CCN(c2cc(=O)n3ccccc3n2)CC1 | · | -3 | · | · | · | · | ·
CCC(c1nnnn1-c1ccc(OC)cc1)N1CCC(n2c(=O)[nH]c3ccccc32)CC1 (stereo not given) | · | 5 | · | · | · | · | ·
C[C@]12CC[C@H]3[C@@H](CCC4=CC(=O)CC[C@@]43O)[C@@H]1CCC2=O | · | 0 | · | · | · | · | ·
COc1ccc(-c2cc(C(=O)N3CCC4(CC3)OCCO4)c3ccccc3n2)cc1 | · | 42 | · | · | · | · | ·
CC(=O)c1cn(Cc2ccccc2C#N)c2ccccc12 | -1 | 20 | -1 | 12 | 6 | 1 | ·
